Measurements: ChEMBL document CHEMBL4725492, “Dioxane-Linked Amide Derivatives as Novel Bacterial Topoisomerase Inhibitors against Gram-Positive Staphylococcus aureus” (ACS Med Chem Lett, 2020)
≈ marks a conversion by molar mass, not a printed value.

Experiments:
[1] = target: DNA gyrase (Staphylococcus aureus, UniProt P0A0K8+P20831); test: Inhibition of Staphylococcus aureus DNA gyrase using relaxed pBR322 as substrate by gel electrophoresis; assay type: protein-complex assay
[2] = system: Staphylococcus aureus; test: Antibacterial activity against Staphylococcus aureus D83N by CLSI based agar dilution method; assay type: functional
[3] = system: K562; test: Growth inhibition of human K562 cells incubated for 48 hrs by sulforhodamine B assay; assay type: functional
[4] = system: Staphylococcus aureus; test: Antibacterial activity against Staphylococcus aureus ATCC 29213 by CLSI based agar dilution method; assay type: functional
[5] = system: Staphylococcus aureus; test: Antibacterial activity against Staphylococcus aureus USA300 by CLSI based agar dilution method; assay type: functional
[6] = system: Staphylococcus aureus; test: Antibacterial activity against Staphylococcus aureus 3527 by CLSI based agar dilution method; assay type: functional
[7] = target: Topoisomerase IV (Staphylococcus aureus, UniProt P0C1S7+P0C1U9); test: Inhibition of Staphylococcus aureus topoisomerase-4 assessed as reduction in decatenation of kinetoplast DNA agarose gel electrophoresis method; assay type: protein-complex assay
[8] = Growth inhibition of human K/VP.5 cells incubated for 48 hrs by sulforhodamine B assay; assay type: functional
[9] = target: Voltage-gated inwardly rectifying potassium channel KCNH2 (Homo sapiens, UniProt Q12809); test: Inhibition of human ERG; conditions: human
[10] = target: T1, DNA gyrase (Staphylococcus aureus) (UniProt P0A0K8+P20831); test: Inhibition of Staphylococcus aureus DNA gyrase assessed as single-strand break using relaxed pBR322 as substrate by ethidium bromide-based gel electrophoresis; assay type: protein-complex assay
How it was run: (§1)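 S. aureus gyrase-mediated DNA cleavage: compound was incubated with enzyme and DNA, and products were resolved on an ethidium-stained gel into negatively supercoiled, nicked (single-strand break) and linear (double-strand break) forms. Lane fluorescence was corrected for differential band emission. Percent of each form was calculated, and enzyme-only cleavage was subtracted. Concentrations spanned 0.1 nM–200 μM, with a 20 μM single-point screen. Results are mean ± SD or range.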

[11] = target: T1, DNA gyrase (Staphylococcus aureus); test: Inhibition of Staphylococcus aureus DNA gyrase assessed as double-strand break using relaxed pBR322 as substrate by ethidium bromide-based gel electrophoresis; assay type: protein-complex assay; conditions: dose microM 0.0001-20; how it was run: as §1
[12] = target: DNA topoisomerase 2-alpha (Homo sapiens, UniProt P11388); test: Inhibition of human topoisomerase 2alpha relative to control
How it was run: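 Human topoisomerase IIα decatenation activity was tested at a single concentration of 100 μM and reported as percent inhibition.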

SMILES: COc1ccc2nccc(CC[C@H]3OC[C@H](NC(=O)c4ccc5c(c4)NC(=O)CS5)CO3)c2c1
- IC50 [1]: 130 nM
- MIC [2]: > 64 µg/mL
- INH [3]: >200 µM
- MIC [4]: 0.03 µg/mL (≈ 0.0626 µM)
- MIC [5]: ≤ 0.125 µg/mL
- MIC [6]: ≤ 0.125 µg/mL
- IC50 [7]: 700 nM
- INH [8]: >200 µM
- INH [9]: > 30 µM
- inhibition [10]: Dose-dependent effect
- inhibition [11]: Dose-dependent effect
- inhibition (INH) [12]: 37%
